Results collected from several papers.
Effect on: microbial growth

SMILES	organism	method	strain	time	MIC
O=C(O)CN1C(=O)/C(=C/c2c3ccccc3c(-c3ccc(N(c4ccccc4)c4ccccc4)cc3)c3ccccc23)NC1=S	Micrococcus luteus	broth dilution	ATCC10240		> 1000 µg/mL
CCc1cc(Nc2cc(=O)n(CCCCO)c(=O)[nH]2)ccc1C	Lactobacillus acidophilus	agar dilution		48 h	32 µg/mL
O=C(O)c1cn(C2CC2)c2cc(N3CCNCC3)c(F)cc2c1=O	Micrococcus luteus	broth dilution		24 h	0.57 µM
N#Cc1c(O)c2c(-c3ccc(-c4ccccc4O)cc3)csc2[nH]c1=O	Staphylococcus aureus		NCTC8325		> 30 µM
CC1=NN(CNc2ccc(C(=O)O)cc2)C(=O)C1=NNn1c(-c2ccccc2)nc2ccccc2c1=O	Micrococcus luteus	broth dilution		24 h	50.5 µM
O=C1NC(=O)/C(=C/c2ccc3c(c2)OC(F)(F)O3)S1	Staphylococcus aureus		NCTC8325		> 30 µM
O=C1NN=C(N=Cc2ccc(O)cc2O)C1=NNn1c(-c2ccccc2)nc2ccccc2c1=O	Micrococcus luteus	broth dilution		24 h	53.5 µM
CN(C)[C@@H]1C(O)=C(C(N)=O)C(=O)[C@@]2(O)C(O)=C3C(=O)c4c(O)cccc4[C@@](C)(O)[C@H]3C[C@@H]12	Staphylococcus aureus		NCTC8325		0.5 µM
CC1(C)S[C@@H]2[C@H](NC(=O)[C@H](N)c3ccccc3)C(=O)N2[C@H]1C(=O)O	Bifidobacterium longum	broth dilution	ATCCBAA999		0.25 µg/mL
O=C1NC(=S)N/C1=C\c1c2ccccc2c(-c2ccc(N(c3ccccc3)c3ccccc3)cc2)c2ccccc12	Micrococcus luteus	broth dilution	ATCC10240		> 1000 µg/mL
COc1ccc(S(=O)(=O)N(C(C)=O)c2ccccc2/C=C/c2cc[n+]([O-])cc2)cc1	Staphylococcus aureus		NCTC8325		> 30 µM
O=C(O)c1cn(C2CC2)c2cc(N3CCNCC3)c(F)cc2c1=O	Micrococcus luteus	broth dilution	ATCC10240		0.98 µg/mL
CNC(=O)c1cc(Sc2ccc(NC(=O)Nc3ccc(Cl)c(C(F)(F)F)c3)cc2)ccn1	Staphylococcus aureus		NCTC8325	24 h	1 µM
O=C(O)CN1C(=O)/C(=C/c2ccc(-c3ccc(N(c4ccccc4)c4ccccc4)cc3)c3ccccc23)SC1=S	Micrococcus luteus	broth dilution	ATCC10240		31.3 µg/mL
CC1=NN(CNc2ccccc2[N+](=O)[O-])C(=O)C1=NNn1c(-c2ccccc2)nc2ccccc2c1=O	Micrococcus luteus	broth dilution		24 h	50.4 µM
O=C(O)CN1C(=O)/C(=C/c2c3ccccc3c(-c3ccc(N(c4ccccc4)c4ccccc4)cc3)c3ccccc23)SC1=S	Micrococcus luteus	broth dilution	ATCC10240		125 µg/mL
Cc1ncc([N+](=O)[O-])n1CCO	Lactobacillus acidophilus	agar dilution		48 h	> 16 µg/mL
